# KCC2 mod: KCC2 cotransporter modulators, thallium flux, primary screen, cell-based, HEK293 KCC2, FluoZin-2 fluorescence, MLSMR; Solute carrier family 12 member 5 (Homo sapiens), Q9H2X9; B-score of Tl+ flux slope (higher = more flux/activation; lower = inhibition) at 10 µM; KCC2 cells, thallium flux FluoZin-2 fluorescence; 190,000 compounds, 2.2% hits;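 active = thallium flux slope and its plate-corrected score both differing from the plate sample mean at a set confidence after two filtering rounds, in either direction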;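 also: slope of fluorescence scaled to starting intensity during 10 to 20 s after thallium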
# ROMK mod: ROMK potassium channel modulators, primary screen, cell-based, thallium flux, MLSMR library | B-score at 10 µM | Tet-inducible ROMK, thallium flux fluorescence; actives lie on both sides | AID 1918, 2009 | 130,000 compounds, 2% hits;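 active = signal ratio slope over the read window, or its plate-corrected B-score, at least 3 SD from the plate mean, either direction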;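 also: B-score of the F/F0 ratio slope over 7 to 12 s after thallium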
# Target sequence (P48048 whole entry, looked up): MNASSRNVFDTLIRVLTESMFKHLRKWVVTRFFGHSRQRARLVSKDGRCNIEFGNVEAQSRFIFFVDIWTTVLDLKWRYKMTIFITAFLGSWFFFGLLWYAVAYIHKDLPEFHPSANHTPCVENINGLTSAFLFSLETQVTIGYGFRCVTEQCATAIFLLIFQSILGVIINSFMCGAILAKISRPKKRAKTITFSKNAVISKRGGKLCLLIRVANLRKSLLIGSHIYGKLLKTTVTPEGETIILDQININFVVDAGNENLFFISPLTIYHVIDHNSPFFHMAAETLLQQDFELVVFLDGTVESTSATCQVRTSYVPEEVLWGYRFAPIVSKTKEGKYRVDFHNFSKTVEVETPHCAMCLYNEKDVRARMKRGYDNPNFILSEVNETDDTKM
# Diaphorase inh: diaphorase inhibitors and chemical oxidizers, primary screen, counter-screen for diaphorase-coupled primary assays, biochemical, uHTS, resorufin fluorescence; diaphorase resazurin-to-resorufin fluorescence, NADH, 16 min; bacterial (C. kluyveri) enzyme, not human; inhibition, % at 20 µM; 190,000 compounds, 0.69% hits;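 active = primary screen inhibition at 20 µM above a set limit, cut at about 50% in these data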
#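 material = Clostridium kluyveri diaphorase enzyme | amount = 0.14 U/mL diaphorase, enzyme working solution | schedule = incubation 16 min, room temperature | detection = fluorescence of resorufin formed from resazurin, Ex 544/Em 590 nm | benchmarks = positive control minus NADH, DMSO neutral control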
# Diaph act CS: compounds boosting diaphorase resazurin reduction – biochemical, uHTS, resorufin fluorescence, counter-screen for diaphorase-coupled primary assays, primary screen; 190,000 compounds, 0.005% hits; Diaphorase/resazurin coupled assay, 16 min; active compounds read high; 1 = vehicle wells, 0 = NADH-free wells; AID 1229, 2008; activation factor at 20 µM;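 active = diaphorase activity raised at least twofold by the compound at 20 µM; inactive = activation factor below 2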
#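 Material: purified diaphorase enzyme from Clostridium kluyveri / Medium: HEPES pH 7.4 buffer with MgCl2 and Tween 20 / Schedule: enzyme reaction of 16 min at room temperature / Measured by: resorufin fluorescence, excitation 544 nm, emission 590 nm / Evaluation: rise in resorufin formation, marking diaphorase activation or chemical reduction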
# WT yeast gro inh: growth inhibition of WT strain, primary screen, mitochondrial fusion inhibitor project, WT and mutant strains, chemical genetic; mitochondrial fusion phenotypic screen; inhibition, % at 10 µM; 190,000 compounds, 2.1% hits; AID 1362, 2008; in the data active = inhibition above about 58%; tested in S. cerevisiae
# Lmaj promast: Leishmania major promastigote growth inhibition, primary screen; inhibition, % at 10 µM; 200,000 compounds, 9% hits; Leishmania major promastigotes, resazurin fluorescence viability; in the data active = inhibition above about 50%;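 also: promastigotes grown with compound for 44 hours at 28 °C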
# A number is an active result; n = inactive; x = not tested or not shown. A selection: hits, their analogues and other compounds. The true share with any hit is near 12%.
SMILES,KCC2 mod,ROMK mod,Diaphorase inh,Diaph act CS,WT yeast gro inh,Lmaj promast
COCCn1c(C)cc(/C=C2\NC(=S)N(C)C2=O)c1C,n,n,n,n,n,n
O=C(/C=C/c1cn(CC(O)CN2CCCCCC2)c2ccccc12)c1cccs1 (stereo not given),n,x,n,n,n,100
Cc1cc(C(=O)COC(=O)c2ccc[nH]c2=O)c(C)n1-c1ccc(F)cc1,n,n,n,n,n,69
COc1ccc(/C=C(\C#N)C(=O)Nc2ccc3[nH]c(=O)[nH]c3c2)cc1,n,x,x,x,x,x
O=C(COc1ccccc1)N(Cc1cccs1)C1CCS(=O)(=O)C1 (stereo not given),n,x,x,x,x,x
O=C(NCc1cccs1)c1ccc(Cl)c(S(=O)(=O)N2CCCC2)c1,n,n,n,n,n,n
O=C(COc1ccccc1Cl)NCCCN1CCOCC1,x,x,n,n,n,80
CC1N(C)c2cccc3cccc(c23)N1C,n,n,n,n,n,n
Cc1cc(C)c2[nH]c(=O)c(C(c3nnnn3Cc3ccc4c(c3)OCO4)N3CCC(C)CC3)cc2c1 (stereo not given),n,n,n,n,n,75.5
Cc1ccc(Nc2nc(N)nc(CN3CCCCCC3)n2)cc1,n,x,n,n,n,n
COc1ccc(/C=N/OCC(=O)N2CCCC2)c(OC)c1,n,n,n,n,n,n
CSc1ccc(C(=S)N2CCN(C(c3ccccc3)c3ccccc3)CC2)cc1,n,x,n,n,n,n
S=C(Nc1cccc(Cl)c1)NC1CC2CCCC(C1)N2C1CCCC1 (stereo not given),n,n,n,n,n,73
CC(OC(=O)c1ccc2c(=O)n3c(nc2c1)CCCCC3)C(=O)Nc1ccc(F)cc1Cl (stereo not given),n,x,n,n,n,56
CCN1CCN(C(=S)c2ccc(Br)cc2)CC1,n,x,n,n,n,85
COc1ccc(/C=N/OC/C(O)=C(\C#N)c2nc3ccccc3[nH]2)cc1OC,n,x,n,n,n,n
C[C@@H](C(=O)N[C@H](C(=O)O)c1ccccc1)n1nnc2ccccc2c1=O,n,n,n,n,n,n
CCOc1cc(CN2CCCC(C(=O)c3cccc(C(F)(F)F)c3)C2)ccc1O (stereo not given),n,n,n,n,n,54.2
CCc1nnc(NC(=S)Nc2ccccc2)s1,n,x,n,n,n,n
COc1cc(CNC2CCCC2)cc(Br)c1OCC(=O)Nc1ccccc1C,n,n,n,n,n,99.5
COc1ccc(CC2(CO)CCN(CC3=Cc4cc(Cl)ccc4OC3)CC2)cc1,n,x,x,x,n,89
COC(=O)NC(=S)N1CCOCC1,n,n,n,n,n,n
CCOc1ccc2[nH]c(=O)c(C(c3nnnn3C3CCCCC3)N3CCN(C)CC3)cc2c1 (stereo not given),n,x,n,n,n,n
COc1cc(/C=C2/CCC/C(=C\c3cc(O)c(OC)c(Cl)c3)C2=O)cc(Cl)c1O,n,x,n,n,x,91
COC(=O)c1sc(NC(=S)NC(=O)c2ccccc2Cl)nc1C,50,x,n,n,n,n
SMILES,KCC2 mod,ROMK mod,Diaphorase inh,Diaph act CS,WT yeast gro inh,Lmaj promast
CC(C)(C)NC(=O)Cn1c(=O)c(=O)n(Cc2ccccc2)c2ccc(Cl)cc21,n,x,n,n,n,58
Cc1noc(C)c1COC(=O)c1cccnc1Cl,n,n,n,n,n,n
COc1ccccc1Nc1nc(N)nc(CN2CCc3ccccc3C2)n1,n,n,n,n,n,100
CCNC(=S)Nc1cc(OCC)c(NC(=O)c2ccco2)cc1OCC,n,x,n,n,n,51
CCOC(=O)CNC(=O)N1CCCC(C(=O)c2ccccc2SC)C1 (stereo not given),n,n,n,n,n,n
O=C(NCCCN1CCCCC1)c1ccc2c(=O)n(CCc3ccccc3)c(=O)[nH]c2c1,n,x,n,n,n,57
CC(=O)Nc1ccc(NC(=O)COc2ccc(Br)cc2C)cc1,n,n,n,n,n,62
CCOc1ccc(-c2ccc(SCC(=O)NCC3CCCO3)nn2)cc1 (stereo not given),n,n,n,n,n,n
CC(C)(C)c1ccc(OCCOc2ccc(C(C)(C)C)cc2NC=O)c(NC=O)c1,n,x,x,x,x,x
O=C(NCCCn1ccnc1)Nc1ccc(Cl)cc1,n,x,n,n,n,53.3
CCO[C@@H]1OC(C(=O)N2CCN(Cc3ccc4c(c3)OCO4)CC2)=C[C@H](c2cn(C(C)=O)c3ccccc23)[C@H]1CCCO,n,x,56,n,n,n
CC1(C)CC(Nc2ccc(Nc3ccccc3)cc2)CC(C)(C)N1,n,x,x,x,x,x
COc1ccccc1N1CCN(C(=O)c2ccc(CSc3ccccc3)cc2)CC1,n,x,n,n,61.4,n
COc1ccc(C(=O)NCC(=O)OCc2csc(-c3ccccc3)n2)cc1,n,n,n,n,n,n
CCOc1ccccc1NC(=O)c1ccc(Cl)c(NC(=O)CC(c2ccccc2)c2ccccc2)c1,x,x,n,n,n,70
CCCS(=O)(=O)c1c(S(=O)(=O)CCC)c2ccccn2c1C(=O)OC,n,n,n,n,n,n
Cc1ccc(OC(=O)c2sc(Cl)nc2C)cc1C,n,x,n,n,n,n
O=c1[nH]oc2cc(Cl)ccc12,n,x,x,x,x,x
COc1ccc(CNC(=O)c2cc(-c3ccncc3)nc3c(C)cc(C)cc23)cc1OC,n,n,n,n,n,n
O=C(c1cccc(Cl)c1)N1CCCC(c2ccc(Cl)cc2)=N1,x,x,n,n,78,n
CC12C(=O)N(c3ccc(OC(=O)c4ccco4)cc3)C(=O)C1C1c3ccccc3C2c2ccccc21 (stereo not given),n,n,n,n,n,57.8
Cc1cc(N2CCC(C)CC2)nc(-n2nc(C)cc2C)n1,n,x,n,n,67.4,97.1
O=C(N/N=C/c1ccc(-c2ccccc2C(=O)O)o1)c1cccs1,n,n,n,n,n,n
CCc1ccc(NC2=CC(=O)CC(c3ccco3)C2)cc1 (stereo not given),n,x,n,n,x,63
CC(C)CC(C(=O)O)N1C(=O)C2C3CC(C2C1=O)C1C(c2ccccc2)c2sc(=O)[nH]c2SC31 (stereo not given),n,x,n,n,n,n
O=C(/C=C/c1ccccc1)N1c2ccccc2Sc2ccc(C(F)(F)F)cc21,n,n,n,n,n,97
CC(C)CCN1CCN(Cc2cccs2)CC1CCO (stereo not given),x,n,n,n,n,n
O=[N+]([O-])c1ccc(/C=N/N2CCN(c3ccncc3S(=O)(=O)N3CCCCC3)CC2)cc1,n,n,n,n,n,99
N#CC1=C(N)Oc2ccc3ccccc3c2C1c1cccnc1 (stereo not given),n,n,n,n,n,88
